Screening results (PubChem BioAssay)
The list is not random: actives were taken first. Their share in the collection is about 4.6%.
Hck-Nef inh: inhibitors of human Hck kinase activated by Nef. P08631. Recombinant Hck-YEEI plus Nef, Z-Lyte FRET kinase assay. inhibition, % at 20 µM. hit rate 0.68% among 220,000;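 active = Hck-Nef kinase inhibition above about 50%, limit read from the data; inactive = inhibition below that limit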
p47phox inh: inhibitors of human p47phox binding | hit rate 0.53% among 220,000 | p47phox/p22phox peptide binding, fluorescence polarization, 2 h | inhibition, % at 24.7 µM | P14598;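 active = inhibition above about 30%, limit read from the data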
Target sequence (P14598 whole entry, looked up): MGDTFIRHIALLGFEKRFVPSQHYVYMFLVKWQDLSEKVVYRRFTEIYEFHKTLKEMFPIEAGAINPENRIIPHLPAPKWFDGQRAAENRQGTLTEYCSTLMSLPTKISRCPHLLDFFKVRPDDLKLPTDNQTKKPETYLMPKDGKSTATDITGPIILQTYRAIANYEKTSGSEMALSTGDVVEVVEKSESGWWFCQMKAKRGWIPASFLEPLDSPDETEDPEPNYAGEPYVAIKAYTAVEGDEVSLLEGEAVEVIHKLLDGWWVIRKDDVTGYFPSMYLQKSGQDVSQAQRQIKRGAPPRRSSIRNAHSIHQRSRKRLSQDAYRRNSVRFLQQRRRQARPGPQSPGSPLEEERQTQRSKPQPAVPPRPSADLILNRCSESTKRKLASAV
WT yeast gro inh: growth inhibition of WT yeast, mitochondrial fusion screen; mitochondrial fusion phenotypic screen, WT strain; inhibition, % at 10 µM; hit rate 2.1% among 190,000; in the data active = inhibition above about 58%; tested in S. cerevisiae
Arbovirus anti: blocks arbovirus infection; arbovirus infection cell-based antiviral screen; inhibition, % at 10 µM; hit rate 0.37% among 200,000; AID 1251; in the data active = inhibition above about 30%
RAM network inh: blocks the yeast RAM network; S. cerevisiae dse1pr::URA3 reporter, 5-FOA growth OD615, 2 d; analog-sensitive cbk1-as2 kinase mutant strain; inhibition, % at 50 µM; hit rate 1.8% among 190,000; AID 868;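 active = inhibition above a set limit, 3 SD over mean compound inhibition, cut at about 8.4% in these data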;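 also: inhibition rescues growth on 5-FOA so higher OD means more RAM inhibition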
Biofilm kill mix: mixture kills Candida albicans biofilm cells; inhibition, % at 7.6 µM; C. albicans biofilm persisters + clotrimazole, fluorescence viability; primary screen in compound mixtures of four per well; hit rate 0.02% among 120,000;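 active = inhibition above 30.3% in the primary screen of four-compound pools, then above 30% when the compound was retested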;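 also: compounds exposed to preformed 24 h biofilms for 48 h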
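Test system: C. albicans biofilms. Buffer or medium: RPMI/MOPS medium, pH 7.0. Timing: 48 h compound exposure at 37 °C. Technique: Alamar Blue fluorescence. Evaluation: percent inhibition of biofilm viability.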
Numbers stand for hits; - = inactive; . = no result shown.

SMILES	Hck-Nef inh	p47phox inh	WT yeast gro inh	Arbovirus anti	RAM network inh	Biofilm kill mix
O=C1C2C3CCC(C3NCc3ccccc3)C2C(=O)N1Cc1ccccc1 (centres undefined)	-	-	-	-	-	.
O=C(N=Nc1c(O)[nH]c2ccc([N+](=O)[O-])cc12)c1ccccc1Cl	-	-	.	.	.	-
C(=N\N1CCN(C2c3ccccc3-c3ccccc32)CC1)/c1ccncc1	-	-	68.1	-	-	.
CCCCOc1ccc(-c2nnn(CC(=O)Nc3ncc(CC(=O)OCC)s3)n2)cc1	-	-	-	-	9.3	.
CCc1[nH]c(=S)c(C#N)c2c1CCCC2	-	-	-	-	-	-
Cc1cc2cc(CN(Cc3ccc4c(c3)OCO4)C(=O)c3ccco3)c(=O)[nH]c2cc1C	-	-	-	-	-	.
O=C(NC(=S)NC1C2CC3CC(C2)CC1C3)C12CC3CC(CC(C3)C1)C2 (centres undefined)	-	-	63.1	-	-	-
CCN1CCN(Cc2ccc(NC(=O)c3ccc(C)c(NC(=O)c4csc(-c5ccncc5)n4)c3)cc2C(F)(F)F)CC1	-	-	.	.	.	-
N#Cc1nc(-c2ccco2)oc1N1CCC(Cc2ccccc2)CC1	-	-	-	-	9.7	.
c1ccc(CNc2nc(CN3CCOCC3)nc3scc(-c4ccccc4)c23)cc1	-	-	-	-	-	-
CCOC(=O)c1cnc(SC)nc1Oc1cccc(NS(=O)(=O)c2ccc(Cl)cc2)c1	-	-	-	-	9.2	.
CCN1CCN(Cc2ccc(NC(=O)c3ccc(C)c(NC(=O)c4c[nH]c5cc(C(F)(F)F)ccc5c4=O)c3)cc2C(F)(F)F)CC1	-	73.1	.	.	.	-
CC1=NN(c2nc(-c3ccc(C)cc3)cs2)C(=O)C1N=Nc1cccc(C)c1 (centres undefined)	-	-	-	-	-	-
CCOC(=O)CC(=O)NC(CC(=O)OC)c1ccc(Br)cc1 (centres undefined)	-	-	-	-	-	-
Cc1cc(C)nc(N/N=C2/CCCC/C2=C\c2ccccc2)n1	-	-	-	-	-	-
CCC(C)N1CC(C(=O)O)CC1=O (centres undefined)	-	47	.	-	-	.
CC(C)N(C)CCOC(=O)/C=C/c1ccccc1	-	38	-	-	-	-
CCOc1cc(/C=N\Nc2ncc(F)c(N3CCOCC3)n2)ccc1Oc1nc(Cl)ncc1F	-	-	.	.	.	-
CN(C)CC(C)(C)CN=Cc1c(O)[nH]c2ccccc12	-	88.2	.	.	.	-
Cc1cccc2c(N=Nc3ccc(S(=O)(=O)Nc4cccc(Cl)c4)cc3[N+](=O)[O-])c(O)[nH]c12	-	-	-	-	-	-
O=C(O)c1cc(-c2ccc(/C=N/Nc3ccc([N+](=O)[O-])cn3)o2)ccc1Cl	-	-	-	31	-	-
C=CCSC1=N/C(=C\c2ccc3c(c2)OCO3)C(=O)S1	-	-	-	-	-	.
CCSc1ccc(-c2ccc(C)cc2)nn1	-	37	-	-	-	-
CC(C)CC(COCc1ccc(Cl)cc1)N1CCN(C(=O)c2ccc(Cl)cc2Cl)CCC1=O (centres undefined)	-	-	-	-	9.4	-
O=C1NCCN1c1ccc(CN2CCN(C3CCCCC3)C(CCO)C2)cc1 (centres undefined)	-	64	-	-	-	-
SMILES	Hck-Nef inh	p47phox inh	WT yeast gro inh	Arbovirus anti	RAM network inh	Biofilm kill mix
CSc1cccc(NC(=O)CCCOc2ccccc2)c1	-	-	-	-	-	-
Cc1cc(Br)c(Cl)cc1NC(=O)CN1C(=O)C2C3CC(c4ccccc4)C(C3)C2C1=O (centres undefined)	-	-	70	-	-	-
CCOC(=O)c1ccc(NC(=O)Cn2nnc(-c3ccccc3)n2)cc1	-	-	-	39	-	.
COc1ccc(C(=O)N/N=C\c2coc3ccccc3c2=O)cc1	-	-	.	.	.	-
Cc1cc(C)cc(OCCCOc2cccc3cccnc23)c1	-	-	66	-	-	.
O=C(CSc1nc2ncc(Cl)cc2[nH]1)NCC(=O)Nc1ccc(F)c(F)c1F	61	-	.	.	.	-
COc1ccc(-c2cc3nc4ccccc4n3c(N)c2C#N)cc1	68	-	.	.	.	-
CCOC(=O)c1c(NC(=O)COC(=O)Cn2c(C(F)(F)F)nc3ccccc32)sc(C)c1C	-	-	-	-	-	.
CCc1cc(C(=O)O)c(NC(=O)/C=C/c2ccc(OC)c(OC)c2)s1	-	-	-	71	-	-
